In ChEMBL document CHEMBL4130635, “2,4-Diaminoquinazolines as Dual Toll-like Receptor (TLR) 7/8 Modulators for the Treatment of Hepatitis B Virus” (J Med Chem, 2018):
Active and inactive are the calls of the source. No cut-off for these calls is given here.

Legend:
Liver [1] = assay: Proinflammatory activity in C57BL/6J mouse liver assessed as IL-6 levels at 0.3 mg/kg, po by multiplex assay (reference value: 10 pg/g); assay type: functional, organism-based
Liver [2] = assay: Effect on cytokine profile in C57BL/6J mouse liver assessed as IFNgamma levels at 30 mg/kg, po by multiplex assay; assay type: functional
Outline: (§1)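 Single oral gavage in 20% HP-β-CD to healthy C57BL/6 mice, groups of 15 at 0.3, 1, 3, 10 or 30 mg/kg. Three mice per group sacrificed at 0.5, 1, 2, 4 or 7 h. Plasma and liver cytokines by multiplex, maximum level reported, rounded to nearest multiple of 5.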

Mus musculus = assay: Toxicity in C57BL/6J mouse assessed as change in body temperature at 1 to 30 mg/kg, po; assay type: organism-based; details: in vivo
Cynomolgus monkey [3] = assay: Plasma concentration in cynomolgus monkey at 1 mg/kg, po by LC-MS analysis; assay type: ADME, organism-based, Macaca fascicularis; details: in vivo
Cynomolgus monkey [4] = assay: Proinflammatory activity in cynomolgus monkey plasma assessed as TNFalpha levels at 3 mg/kg, po after 24 hrs by Luminex assay (reference value: 285 pg/ml); assay type: functional, Macaca fascicularis
[5] = Cmax in C57BL/6J mouse plasma at 3 mg/kg, po by LC-MS analysis; assay type: ADME, organism-based; parameters: dose 3 mg/kg, route oral
Outline: (§2)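 Healthy C57BL/6 mice, groups of 15, given a single oral dose (0.3, 1, 3, 10 or 30 mg/kg) in 20% HP-β-CD. Blood drawn at 0.5 h. Three mice per group sacrificed at 0.5, 1, 2, 4 or 7 h, and compound in plasma and liver measured by LC−MS. Values rounded to whole numbers.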

Liver [6] = assay: Induction of IFNalpha levels in C57BL/6J mouse liver at 30 mg/kg, po by ELISA (reference value: 30 pg/g); assay type: functional
Plasma [7] = assay: Induction of IFNalpha levels in C57BL/6J mouse plasma at 10 mg/kg, po by ELISA; assay type: functional
Cynomolgus monkey [8] = assay: Effect on cytokine profile in cynomolgus monkey plasma assessed as IP10 levels at 1 mg/kg, po after 24 hrs by Luminex assay (reference value: 18.5 pg/ml); assay type: functional, Macaca fascicularis
Outline: (§3)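 Healthy cynomolgus monkeys given single oral doses of 1, 3, 9 and 30 mg/kg, with a 2-week wash-out planned between doses. Systemic cytokine levels in plasma were sampled at 0.5, 1, 2, 4, 9 and 24 h postdose.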

[9] = Cmax in C57BL/6J mouse plasma at 30 mg/kg, po by LC-MS analysis; assay type: ADME, organism-based; parameters: dose 30 mg/kg, route oral; outline: as §2
Plasma [10] = assay: Effect on cytokine profile in C57BL/6J mouse plasma assessed as IL-12p70 levels at 30 mg/kg, po by multiplex assay (reference value: 560 pg/ml); assay type: functional; outline: as §1
Cynomolgus monkey [11] = assay: Activation of monocytes in cynomolgus monkey plasma assessed as upregulation of MIP1 levels at 3 mg/kg, po after 24 hrs by Luminex assay (reference value: 37 pg/ml); assay type: functional, Macaca fascicularis
Cynomolgus monkey [12] = assay: Toxicity in cynomolgus monkey assessed as clinical observation changes up to 30 mg/kg, po; assay type: organism-based, Macaca fascicularis; details: in vivo
Cynomolgus monkey [13] = assay: Induction of G-CSF in cynomolgus monkey plasma at 9 mg/kg, po after 24 hrs by Luminex assay (reference value: 85 pg/ml); assay type: functional, Macaca fascicularis; outline: as §3
[14] = target: T1, TLR7 and TLR8 (Homo sapiens) (UniProt Q9NYK1+Q9NR97); assay: Agonist activity at TLR7/8 in human PBMCs co-cultured with primary human hepatocytes infected with HBV genotype C for 12 days assessed as increase in IFNalpha2 levels up to 5 uM measured after 42 days
Plasma [15] = assay: Proinflammatory activity in C57BL/6J mouse plasma assessed as IL-1beta levels at 10 mg/kg, po by multiplex assay (reference value: 60 pg/ml); assay type: functional
Liver [16] = assay: Proinflammatory activity in C57BL/6J mouse liver assessed as IL-1beta levels at 30 mg/kg, po by multiplex assay; assay type: functional
[17] = target: T1, TLR7 and TLR8 (Homo sapiens); assay: Agonist activity at TLR7/8 in human PBMCs co-cultured with primary human hepatocytes infected with HBV genotype C for 12 days assessed as increase in IL-1Ra levels up to 5 uM measured after 42 days
[18] = system: Toll-like receptor 7/8 (Homo sapiens); assay: Agonist activity at TLR7/8 in human PBMCs assessed as decrease in HBsAg levels in human hepatocytes infected with HBV genotype C for 12 days followed by exposure to conditioned supernatant from up to 5 uM compound treated PBMCs measured after 42 days
[19] = Cmax in cynomolgus monkey plasma at 1 mg/kg, po by LC-MS analysis; assay type: ADME, organism-based, Macaca fascicularis; parameters: dose 1 mg/kg, route oral
Outline: (§4)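 Healthy cynomolgus monkeys received oral doses of 1, 3, 9 and 30 mg/kg, with a 2-week wash-out between doses. Systemic compound concentrations by LC−MS at 0.25, 0.5, 1, 2, 4, 8 and 24 h postdose.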

Cynomolgus monkey [20] = assay: Effect on cytokine profile in cynomolgus monkey plasma assessed as IP10 levels at 9 mg/kg, po after 24 hrs by Luminex assay (reference value: 18.5 pg/ml); assay type: functional, Macaca fascicularis; outline: as §3
Plasma [21] = assay: Effect on cytokine profile in C57BL/6J mouse plasma assessed as IL-12p70 levels at 0.3 mg/kg, po by multiplex assay (reference value: 560 pg/ml); assay type: functional; outline: as §1
Plasma [22] = assay: Proinflammatory activity in C57BL/6J mouse plasma assessed as IL-6 levels at 10 mg/kg, po by multiplex assay (reference value: 505 pg/ml); assay type: functional
Cytochrome P450 3A4 = Cytochrome P450 3A4 (Homo sapiens, UniProt P08684); assay: Induction of CYP3A4 (unknown origin); assay type: ADME
Sequence of Cytochrome P450 3A4 (P08684 whole entry): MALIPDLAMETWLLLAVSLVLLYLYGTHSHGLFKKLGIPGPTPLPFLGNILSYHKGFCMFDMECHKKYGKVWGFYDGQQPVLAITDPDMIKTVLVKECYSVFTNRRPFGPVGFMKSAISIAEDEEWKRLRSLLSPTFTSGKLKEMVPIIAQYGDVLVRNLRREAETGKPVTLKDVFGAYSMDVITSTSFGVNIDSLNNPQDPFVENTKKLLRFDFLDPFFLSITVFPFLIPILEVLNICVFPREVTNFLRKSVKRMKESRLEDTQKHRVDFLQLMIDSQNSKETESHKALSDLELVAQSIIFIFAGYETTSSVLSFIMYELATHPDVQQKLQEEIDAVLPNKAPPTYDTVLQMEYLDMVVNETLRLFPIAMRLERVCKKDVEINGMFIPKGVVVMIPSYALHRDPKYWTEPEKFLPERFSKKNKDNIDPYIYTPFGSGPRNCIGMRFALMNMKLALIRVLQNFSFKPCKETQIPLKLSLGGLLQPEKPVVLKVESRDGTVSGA

Cynomolgus monkey [23] = assay: Proinflammatory activity in cynomolgus monkey plasma assessed as IL-6 levels at 3 mg/kg, po after 24 hrs by Luminex assay (reference value: 80 pg/ml); assay type: functional, Macaca fascicularis
[24] = Cmax in cynomolgus monkey plasma at 3 mg/kg, po by LC-MS analysis; assay type: ADME, organism-based, Macaca fascicularis; parameters: dose 3 mg/kg, route oral; outline: as §4
Liver [25] = assay: Proinflammatory activity in C57BL/6J mouse liver assessed as IL-6 levels at 30 mg/kg, po by multiplex assay (reference value: 10 pg/g); assay type: functional
[26] = Intrinsic clearance in mouse liver microsomes assessed per mg protein at 1 uM up to 60 mins; assay type: ADME, microsome; details: read-out: CLH
Cynomolgus monkey [27] = assay: Upregulation of Tlr7 expression in cynomolgus monkey plasma at 3 mg/kg, po after 24 hrs by Fluidigm RT-qPCR analysis (reference value: 1.8); assay type: functional, Macaca fascicularis
Cynomolgus monkey [28] = assay: Effect on cytokine profile in cynomolgus monkey plasma assessed as IP10 levels at 30 mg/kg, po after 24 hrs by Luminex assay (reference value: 18.5 pg/ml); assay type: functional, Macaca fascicularis; outline: as §3
[29] = Stability in rat hepatocytes assessed compound turnover at 1 uM after 60 mins; assay type: ADME, cell-based, Hepatocyte; details: read-out: Drug metabolism
[30] = Tmax in Sprague-Dawley rat plasma at 10 mg/kg, po; assay type: ADME, organism-based
Plasma [31] = assay: Proinflammatory activity in C57BL/6J mouse plasma assessed as TNFalpha levels at 0.3 mg/kg, po by multiplex assay (reference value: 70 pg/ml); assay type: functional, organism-based
Plasma [32] = assay: Upregulation of IP-10 mRNA expression levels in C57BL/6J mouse plasma at 0.3 mg/kg, po by RT-qPCR analysis (reference value: 1); assay type: functional
[33] = Solubility of the compound in FaSSIF; assay type: physicochemical

Compound: CCC[C@@H](CCO)Nc1nc(N)nc2c(F)cccc12
- Activity (Liver [1]): Below limit of detection
- Activity (Liver [2]): 700 pg/g
- Activity (Mus musculus): Non-Toxic
- Cp (Cynomolgus monkey [3]): 5.9 ng/mL
- Activity (Cynomolgus monkey [4]): 70 pg/mL
- Cmax [5]: 22 ng/mL
- Activity (Liver [6]): 955 pg/g
- Activity (Plasma [7]): >3200 pg/mL
- Activity (Cynomolgus monkey [8]): 1690 pg/mL
- Cmax [9]: 813 ng/mL
- Activity (Plasma [10]): 820 pg/mL
- Activity (Cynomolgus monkey [11]): 85 pg/mL
- Activity (Cynomolgus monkey [12]): Non-Toxic
- Activity (Cynomolgus monkey [13]): 825 pg/mL
- Activity [14]: Active
- Activity (Plasma [15]): 55 pg/mL
- Activity (Liver [16]): 56615 pg/g
- Activity [17]: Active
- Activity [18]: Dose-dependent effect
- Cmax [19]: 38 ng/mL
- Activity (Cynomolgus monkey [20]): 2400 pg/mL
- Activity (Plasma [21]): 470 pg/mL
- Activity (Plasma [22]): >10000 pg/mL
- Activity (Cytochrome P450 3A4): Not Active
- Activity (Cynomolgus monkey [23]): 200 pg/mL
- Cmax [24]: 142 ng/mL
- Activity (Liver [25]): 7555 pg/g
- microsomal CLint at 1 µM [26]: 100 µL/min/mg
- fold change (FC) (Cynomolgus monkey [27]): 5.1
- Activity (Cynomolgus monkey [28]): 8195 pg/mL
- metabolised at 1 h, 1 µM [29]: 96%
- Tmax [30]: 30 min
- Activity (Plasma [31]): Below limit of detection
- fold change (FC) (Plasma [32]): 15
- solubility [33]: > 4000 µg/mL
